Source: ChEMBL document CHEMBL5036309, “Orally Active Peptide Vector Allows Using Cannabis to Fight Pain While Avoiding Side Effects” (J Med Chem, 2021)
The source made the active and inactive calls. Square brackets hold non-standard residues; d marks the D form. Peptide text beside a SMILES is read from it.

Tests used:
Mus musculus [1] = assay: Analgesic activity in mouse assessed as pain response at 5 to 20 mg/kg, po pretreated with compound for 30 mins followed by THP addition and measured after 60 mins by hot plate test; type: functional, organism-based; details: dose 5-20 mg/kg, time 90.0 min
Summary of the method: (§1)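 Mice got peptide or vehicle IV (20 mg/kg) or orally by gavage (5, 10, 20 mg/kg) 30 min before IP THC 10 mg/kg (vehicle 5% ethanol, 5% Cremophor-EL, 90% saline). Latency to jump on a 52 ± 0.5 °C hot plate was read 60 min after THC, with a 240 s cutoff. Mean ± SEM, n = 10–12 (IV) or 5–8 (oral); Fisher LSD.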

Mus musculus [2] = assay: Protection against THP-induced amnesic effect in mouse assessed as reduction in memory impairment at 5 to 20 mg/kg, po pretreated for 30 mins followed by THP addition; type: functional, organism-based; details: dose 5-20 mg/kg
Summary of the method: (§2)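 V-maze novel object recognition. Day 1 was 9 min habituation. Day 2 was 9 min training with two identical objects. Peptide was given IV (20 mg/kg) or orally (5, 10, 20 mg/kg) right after training, then IP THC 3 mg/kg or vehicle 30 min later. The 9 min test came 24 h later with one object replaced. Discrimination index = (novel − familiar)/total exploration time; exploration meant the nose oriented within 2 cm of the object. Fisher LSD.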

BEND3 = assay: Induction of BBB translocation in mouse BEND3 cells measured after 24 hrs by fluorescence analysis; type: functional, cell-based
Summary of the method: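 5(6)-Carboxyfluorescein-labeled peptides were applied to a transwell BBB model of bEnd.3 cells. Translocation (%) was measured as fluorescence in the basolateral chamber after 24 h, with a trans-BBB peptide as positive control. Barrier integrity was checked afterward by FD4 dextran permeability. Mean ± SEM, n = 3–6, independent cultures on different days.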

[3] = Drug internalization in mouse BEND3 cells by confocal microscopic analysis; type: ADME, cell-based
Summary of the method: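 bEnd.3 mouse brain endothelial cells were exposed to 5(6)-carboxyfluorescein-labeled peptides and counterstained with Hoechst 33342 and CellMask Deep Red membrane stain. Imaging used point-scanning confocal microscopy with a 63× oil objective, 405 nm excitation for the stains and 488 nm for the peptide.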

Mus musculus [4] = assay: Protection against THP-induced amnesic effect in mouse assessed as reduction in memory impairment at 20 mg/kg, iv pretreated for 30 mins followed by THP addition; type: functional, organism-based; summary of the method: as §2
HEK293T = assay: Inhibition of human c-YFP fused CB1R/n-YFP fused 5HT2A receptor heterodimer formation transfected in human HEK293T cells at 4 uM incubated for 4 hrs by BIFC assay; type: cell-based
Summary of the method: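 HEK-293T cells were cotransfected 48 h with 5HT2AR-cYFP and CB1R-nYFP (4 μg cDNA each, polyethylenimine), then treated with 4 μM peptide or vehicle for 4 h at 37 °C. Reconstituted YFP Venus was read on 20 μg protein at 530 nm emission with 400 nm excitation, minus the fluorescence of non-expressing cells. Mean ± SEM, n = 10–30.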

Mus musculus [5] = assay: Immunogenicity in CD1 mouse at 100 ug administered for 5 consecutive days and booster dose on day 15 measured upto 19 days by ELISA; type: ADME, organism-based; details: in vivo, 456 h, time <=19 day, dose 100 µg
Summary of the method: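 Female outbred Hsd:ICR (CD-1) mice (n = 10) got IV peptide 100 μg/dose in PBS + 2% DMSO on 5 consecutive days with a boost on day 15. Controls were KLH conjugate 30 μg (n = 5) and PBS (n = 5). Sera from days 0, 9 and 19 were tested by indirect ELISA on plates coated with peptide-BSA 1 μg/mL, using anti-IgG-HRP, TMB and A450. Titer (log10) = reciprocal of the last dilution above the day-0 serum signal + 2 SD.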

Mus musculus [6] = assay: Analgesic activity in mouse assessed as pain response at 20 mg/kg, iv pretreated with compound for 30 mins followed by THP addition and measured after 60 mins by hot plate test; type: functional, organism-based; details: time 90.0 min; summary of the method: as §1

- Drug uptake [3]: Active
Structure (SMILES): CC[C@@H](C)[C@@H](NC(=O)CNC(=O)[C@@H](C)NC(=O)[C@H](NC(=O)[C@@H](Cc1ccc(O)cc1)NC(=O)[C@@H](C)NC(=O)[C@@H](Cc1ccc(O)cc1)NC(=O)[C@@H](CCSC)NC(=O)[C@@H](Cc1ccc(O)cc1)NC(=O)[C@H](NC(=O)[C@@H](CC(C)C)NC(=O)[C@H](N)Cc1c[nH]c2ccccc12)[C@H](C)CC)C(C)C)C(=O)N[C@H](CC(C)C)C(=O)N[C@H](CCCCN)C(=O)N[C@H](CCCNC(=N)N)C(=O)N[C@H](Cc1c[nH]c2ccccc12)C(N)=O (H-[dW][dL][dI][dY][dM][dY][dA][dY][dV][dA]G[dI][dL][dK][dR][dW]-NH2)
- Activity (Mus musculus [1]): Active
- Activity (Mus musculus [2]): Active
- Activity (BEND3): Active
- Activity (Mus musculus [4]): Active
- inhibition (HEK293T): Active
- Activity (Mus musculus [5]): Non-Toxic
- Activity (Mus musculus [6]): Active
